Screening data (PubChem)
hIAP block = blocks human intestinal alkaline phosphatase. AID 2544. purified IAP, CDP-Star luminescence, 30 min. actives 0.12% (n = 330,000). inhibition, % at 10 µM;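 active = inhibition reaching a set limit with compound at 10 µM in the primary screen, cut at about 35% in these data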;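 also: plate controls were DMSO wells with enzyme for no effect and no-enzyme buffer wells for full effect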
Target sequence (P09923 whole entry, looked up): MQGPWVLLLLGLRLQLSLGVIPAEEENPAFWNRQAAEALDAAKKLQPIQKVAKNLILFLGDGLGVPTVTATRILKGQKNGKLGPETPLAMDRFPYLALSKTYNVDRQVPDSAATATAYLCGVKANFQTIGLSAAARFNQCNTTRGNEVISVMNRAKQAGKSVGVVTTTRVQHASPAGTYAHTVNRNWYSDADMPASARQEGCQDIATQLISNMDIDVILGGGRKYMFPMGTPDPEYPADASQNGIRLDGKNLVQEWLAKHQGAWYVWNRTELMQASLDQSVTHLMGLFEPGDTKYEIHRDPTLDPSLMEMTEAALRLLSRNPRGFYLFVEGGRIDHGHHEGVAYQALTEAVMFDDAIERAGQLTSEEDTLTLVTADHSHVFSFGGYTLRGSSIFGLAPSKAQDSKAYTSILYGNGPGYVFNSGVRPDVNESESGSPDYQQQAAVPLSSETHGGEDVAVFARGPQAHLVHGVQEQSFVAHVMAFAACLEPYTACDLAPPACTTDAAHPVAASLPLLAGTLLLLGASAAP
bIAP activator = intestinal alkaline phosphatase (bovine) activation. purified bovine IAP, CDP-star luminescence, 30 min; active compounds read high; fold of DMSO-control signal, blank-subtracted. activation factor at 20 µM. actives 0.17% (n = 200,000);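 active = activation factor of 2 or more at 20 µM, a signal rise over negative controls twice the positive control's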
mIAP activ = mouse IAP activation. muIAP, CDP-Star luminescence, 30 min; active compounds read high; 1 = vehicle-only enzyme signal, 0 = enzyme-free wells. activation factor at 10 µM. actives 0.24% (n = 330,000). AID 2805;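 active = activation factor of at least 2 at 20 µM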
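also added = chemiluminescent substrate CDP-Star | test system = mouse IAP enzyme | signal = chemiluminescence readout | compound = DMSO-dissolved test compounds | incubation = 30 min at room temperature | benchmarks = DMSO wells, no-enzyme wells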
mIAP inh = mouse IAP inhibition; actives 0.2% (n = 330,000); AID 2806; purified mouse IAP, CDP-Star luminescence, 30 min; inhibition, % at 10 µM;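 active = inhibition of at least 40% at 10 µM in the primary screen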;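 also: plate controls were DMSO with enzyme for no effect and no enzyme wells for full effect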
hIAP act = human IAP activation | purified human IAP, CDP-Star luminescence, 30 min; active compounds read high; 1 = vehicle-only enzyme, 0 = enzyme-free background | activation factor at 10 µM | actives 0.16% (n = 330,000);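 active = activation factor of the enzyme at least 2-fold when tested at 20 µM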
bIAP inhibitor = blocks bovine intestinal alkaline phosphatase activity; purified bovine IAP, CDP-star luminescence, 30 min; inhibition, % at 20 µM; 190,000 tested, under 10 active; AID 1019;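 active = over 50% inhibition of intestinal alkaline phosphatase at 20 µM in the single-dose screen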
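Assay system – bovine IAP enzyme · Quantity – bovine IAP at 1/65,000,000 final dilution · Detection – CDP-star luminescence signal · Times – 30 min reaction at room temperature · Also added – CDP-star substrate at 30 µM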
hIAP act conf = human IAP activation confirmation. shares compounds with hIAP act. activation (%Activity, negative = activation), % at 8.3 µM. purified IAP, CDP-Star luminescence, 30 min; active compounds read low. actives 10% (n = 880). AID 434926;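 active = at least twofold enzyme activation in any of six single-dose repeats, which the averaged readout prints as negative percent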
* = called active by the depositor; / = no result given. This is a sample that favours compounds with a hit; in the whole collection about 0.72% have one here.

SMILES	hIAP block	bIAP activator	mIAP activ	mIAP inh	hIAP act	bIAP inhibitor	hIAP act conf
CCOc1ccc(CC(=O)NNC(=S)NC2CCCCC2)cc1OCC	-110	0.9	1	-2	2.1*	6	-80*
COc1ccc(OC)c(S(=O)(=O)n2nnc3ccccc32)c1	37*	0.9	0.96	4	0.63	6	-54
O=C(NC1CC1)C1CCN(C2CCN(C(=O)/C=C/c3cccc(F)c3F)CC2)CC1	-15	0.9	1.1	-5	1.2	14	/
Cc1ccc(S(=O)(=O)NNC(=O)C(=O)NNc2ccccn2)cc1	-209	1.6	0.86	14	3.1*	-64	-22
CN(C)c1ccc(S(=O)(=O)N2CCC(Cc3ccccc3)CC2)cn1	11	/	1	-3	0.89	/	/
CC(C)(C)OC(=O)N1CCC(NC(=O)c2[nH]cnc2C(=O)Nc2ccon2)CC1	-174	/	0.83	17	2.7*	/	37
O=C(NCCCO)c1ccc2nc(-c3ccco3)c(-c3ccco3)nc2c1	/	1.3	/	/	/	-25	/
COC(=O)c1cc(-c2ccccc2)n[nH]1	-3	1	1	-2	1	5	/
O=C(NNC(=O)c1cccc2ccccc12)c1ccc(-c2ccccc2)cc1	-58	0.8	0.93	7	1.6	24	/
O=C(NCCc1ccc(Cl)cc1)Nc1ccc(F)cc1	-11	1.1	1.4	-40	1.1	-14	/
COc1ccccc1C(=O)NNC(=O)c1csc(N2CCOCC2)n1	-105	/	0.98	2	2*	/	2
Cc1ccc(NS(=O)(=O)c2ccc(NC(=O)C3CC3)cc2)c(C)c1	36*	/	1.1	-10	0.64	/	-2
Cc1cc(C)cc(SCc2noc(C(=O)NCC3CCCO3)c2C(=O)O)c1 (stereo not given)	-5	0.9	1	-2	1.1	6	/
Cc1ccc(-n2ncc3c(=O)n(CC(N)=O)cnc32)cc1C	-1	/	1.1	-12	1	/	/
CCN(CC)C(=O)COc1ccc(S(=O)(=O)N2CCCC2)cc1	-11	/	0.96	4	1.1	/	/
CCOc1ccccc1CN1CCC(n2nccc2NC(=O)CCCc2ccccc2)CC1	-225	/	1.4	-44	3.3*	/	-24
O=C1C2C3C=CC(C3)C2C(=O)N1c1n[nH]c(-c2cccnc2)n1 (stereo not given)	66*	0.8	1	-2	0.34	17	-82*
CS(=O)(=O)c1ccc(Cl)c(NC(=O)Cc2ccsc2)c1	36*	/	1	-2	0.64	/	5
CC(OC(=O)CCC1CCCC1)C(=O)Nc1ccccc1[N+](=O)[O-] (stereo not given)	16	/	0.91	9	0.84	/	/
Cc1ccccc1CN1CCC(n2nccc2NC(=O)CCCc2ccccc2)CC1	-190	/	1.9	-89	2.9*	/	26
O=C(Nc1cccc(Cl)c1)N1CCCCCC1	38*	/	0.99	1	0.62	/	-55
COc1ccc(NC(=O)c2ccsc2NC(C)=O)cc1	1	1.1	0.93	8	0.99	-6	/
Cc1cccc(NC(=O)c2cc(-c3cc(Cl)ccc3O)n[nH]2)c1	-103	/	1.2	-18	2*	/	-4
Cc1ccc(CNCc2cc(Cl)ccc2O)cc1	0	/	0.87	13	1	/	/
CCOc1ccccc1CN1CCC(n2nccc2NC(=O)CCc2ccccc2)CC1	-115	/	1.4	-36	2.1*	/	27
CC(C(=O)NCCCc1ccccc1)n1cccc1C(=O)c1ccccc1 (stereo not given)	-5	/	0.86	14	1	/	/
Cc1cccc(N2CCN(C(=O)NCc3ccc(F)cc3)CC2)c1C	-15	/	1.1	-11	1.1	/	/
CCCCCCCn1c(=N)n(CC(=O)c2ccco2)c2ccccc21	37*	1	0.94	6	0.63	1	-50*
CC1=NN(c2nc3ccccc3[nH]2)C(=O)/C1=C/N(C)C	-128	1.1	1.1	-6	2.3*	-15	-57*
